Test results as given in ChEMBL document CHEMBL5705905, “Pharmacological targeting of kinases MST1 and MST2 augments tissue repair and regeneration” (Sci Transl Med, 2016).
The source made the active and inactive calls. The calls are words filed in the database; no cut-off is given here.

Legend:
[1] = molecular target: MAP kinase-interacting serine/threonine-protein kinase 2 (Homo sapiens) (UniProt Q9HBH9); test: Inhibition of MKNK2 (unknown origin) assessed as remaining activity at 1 uM by Kinome scan method relative to control
[2] = molecular target: Activin receptor type-1 (Homo sapiens) (UniProt Q04771); test: Inhibition of ACVR1 (unknown origin) assessed as remaining activity at 1 uM by Kinome scan method relative to control
Procedure, shortened: (§1)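 Active-site-dependent competition-binding (KINOMEscan) panel of 468 kinases, test compound at 1 μM (from a 10 mM DMSO stock). Read-out is ctrl% = (test signal − positive control signal)/(negative control signal − positive control signal) × 100. DMSO is the negative control (100%) and a control compound is the positive control (0%). Lower ctrl% means tighter binding.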

[3] = Acute toxicity in wild-type mouse assessed as cell proliferation in kidney at 3 mg/kg,ip administrated daily for 7 days by Ki67 staining; type: organism-based; conditions: in vivo, 168 h, time 7 day
Procedure, shortened: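 Wild-type mice received vehicle or 3 mg/kg i.p. daily for 7 days. Ki67 staining of sections from various tissues with quantification of positive cells, n = 6; means ± SD, Student's t test. Daily weights, physical activity and serum chemistry were also monitored.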

[4] = molecular target: Calcium/calmodulin-dependent protein kinase type II subunit beta (Homo sapiens) (UniProt Q13554); test: Inhibition of CAMK2B (unknown origin) assessed as remaining activity at 1 uM by Kinome scan method relative to control
Chain of Calcium/calmodulin-dependent protein kinase type II subunit beta (Homo sapiens) (Q13554 whole entry): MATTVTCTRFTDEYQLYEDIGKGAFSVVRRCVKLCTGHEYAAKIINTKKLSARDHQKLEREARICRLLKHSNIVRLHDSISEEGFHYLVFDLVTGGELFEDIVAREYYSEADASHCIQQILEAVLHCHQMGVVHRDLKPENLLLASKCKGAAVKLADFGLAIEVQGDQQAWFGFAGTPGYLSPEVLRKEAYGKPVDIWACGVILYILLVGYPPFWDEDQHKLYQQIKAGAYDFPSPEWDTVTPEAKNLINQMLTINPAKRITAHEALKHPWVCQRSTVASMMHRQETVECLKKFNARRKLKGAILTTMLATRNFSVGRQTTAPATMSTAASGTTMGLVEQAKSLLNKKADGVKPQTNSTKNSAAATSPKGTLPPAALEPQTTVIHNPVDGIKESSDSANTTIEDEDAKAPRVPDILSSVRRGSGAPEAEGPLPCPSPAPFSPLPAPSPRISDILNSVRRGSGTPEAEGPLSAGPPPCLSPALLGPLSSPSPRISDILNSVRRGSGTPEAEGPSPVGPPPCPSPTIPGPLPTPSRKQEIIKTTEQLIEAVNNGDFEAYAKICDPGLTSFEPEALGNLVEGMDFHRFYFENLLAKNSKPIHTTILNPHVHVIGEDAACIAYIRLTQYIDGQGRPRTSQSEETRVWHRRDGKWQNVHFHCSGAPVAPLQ
Procedure, shortened: (§2)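 Active-site-dependent competition-binding profiling (KINOMEscan) at 1 μM against a 468-kinase panel; compound supplied from a 10 mM DMSO stock. Read-out is ctrl% = (test signal − positive control signal)/(negative control signal − positive control signal) × 100. DMSO is the negative control (100%) and a control compound the positive control (0%). Lower ctrl% means tighter binding.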

Mus musculus [5] = test: In vivo inhibition of MST1/2 in mouse assessed as MOB1 phosphorylation level at 1 mg/kg, ip administration and measured after between 1.5 to 6 hrs by immunoblot analysis; type: functional, organism-based; conditions: time 1.5-6 hrs
Procedure, shortened: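 Wild-type mice received 1 mg/kg intraperitoneally, with vehicle of 0.1% citric acid aqueous solution containing 20% Kolliphor HS 15. Livers were harvested over 0–12 h and lysates immunoblotted for p-MOB1 and p-YAP, normalized to control. Means ± SD, n = 3.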

[6] = system: Epidermal growth factor receptor (Homo sapiens), P00533 [UNDEFINED MUTATION]; test: Inhibition of EGFR L747-E749del/A750P mutant (unknown origin) assessed as remaining activity at 1 uM by Kinome scan method relative to control
[7] = molecular target: Serine/threonine-protein kinase WNK1 (Homo sapiens) (UniProt Q9H4A3); test: Inhibition of WNK1 (unknown origin) assessed as remaining activity at 1 uM by Kinome scan method relative to control
Chain of Serine/threonine-protein kinase WNK1 (Homo sapiens) (Q9H4A3 whole entry, looked up): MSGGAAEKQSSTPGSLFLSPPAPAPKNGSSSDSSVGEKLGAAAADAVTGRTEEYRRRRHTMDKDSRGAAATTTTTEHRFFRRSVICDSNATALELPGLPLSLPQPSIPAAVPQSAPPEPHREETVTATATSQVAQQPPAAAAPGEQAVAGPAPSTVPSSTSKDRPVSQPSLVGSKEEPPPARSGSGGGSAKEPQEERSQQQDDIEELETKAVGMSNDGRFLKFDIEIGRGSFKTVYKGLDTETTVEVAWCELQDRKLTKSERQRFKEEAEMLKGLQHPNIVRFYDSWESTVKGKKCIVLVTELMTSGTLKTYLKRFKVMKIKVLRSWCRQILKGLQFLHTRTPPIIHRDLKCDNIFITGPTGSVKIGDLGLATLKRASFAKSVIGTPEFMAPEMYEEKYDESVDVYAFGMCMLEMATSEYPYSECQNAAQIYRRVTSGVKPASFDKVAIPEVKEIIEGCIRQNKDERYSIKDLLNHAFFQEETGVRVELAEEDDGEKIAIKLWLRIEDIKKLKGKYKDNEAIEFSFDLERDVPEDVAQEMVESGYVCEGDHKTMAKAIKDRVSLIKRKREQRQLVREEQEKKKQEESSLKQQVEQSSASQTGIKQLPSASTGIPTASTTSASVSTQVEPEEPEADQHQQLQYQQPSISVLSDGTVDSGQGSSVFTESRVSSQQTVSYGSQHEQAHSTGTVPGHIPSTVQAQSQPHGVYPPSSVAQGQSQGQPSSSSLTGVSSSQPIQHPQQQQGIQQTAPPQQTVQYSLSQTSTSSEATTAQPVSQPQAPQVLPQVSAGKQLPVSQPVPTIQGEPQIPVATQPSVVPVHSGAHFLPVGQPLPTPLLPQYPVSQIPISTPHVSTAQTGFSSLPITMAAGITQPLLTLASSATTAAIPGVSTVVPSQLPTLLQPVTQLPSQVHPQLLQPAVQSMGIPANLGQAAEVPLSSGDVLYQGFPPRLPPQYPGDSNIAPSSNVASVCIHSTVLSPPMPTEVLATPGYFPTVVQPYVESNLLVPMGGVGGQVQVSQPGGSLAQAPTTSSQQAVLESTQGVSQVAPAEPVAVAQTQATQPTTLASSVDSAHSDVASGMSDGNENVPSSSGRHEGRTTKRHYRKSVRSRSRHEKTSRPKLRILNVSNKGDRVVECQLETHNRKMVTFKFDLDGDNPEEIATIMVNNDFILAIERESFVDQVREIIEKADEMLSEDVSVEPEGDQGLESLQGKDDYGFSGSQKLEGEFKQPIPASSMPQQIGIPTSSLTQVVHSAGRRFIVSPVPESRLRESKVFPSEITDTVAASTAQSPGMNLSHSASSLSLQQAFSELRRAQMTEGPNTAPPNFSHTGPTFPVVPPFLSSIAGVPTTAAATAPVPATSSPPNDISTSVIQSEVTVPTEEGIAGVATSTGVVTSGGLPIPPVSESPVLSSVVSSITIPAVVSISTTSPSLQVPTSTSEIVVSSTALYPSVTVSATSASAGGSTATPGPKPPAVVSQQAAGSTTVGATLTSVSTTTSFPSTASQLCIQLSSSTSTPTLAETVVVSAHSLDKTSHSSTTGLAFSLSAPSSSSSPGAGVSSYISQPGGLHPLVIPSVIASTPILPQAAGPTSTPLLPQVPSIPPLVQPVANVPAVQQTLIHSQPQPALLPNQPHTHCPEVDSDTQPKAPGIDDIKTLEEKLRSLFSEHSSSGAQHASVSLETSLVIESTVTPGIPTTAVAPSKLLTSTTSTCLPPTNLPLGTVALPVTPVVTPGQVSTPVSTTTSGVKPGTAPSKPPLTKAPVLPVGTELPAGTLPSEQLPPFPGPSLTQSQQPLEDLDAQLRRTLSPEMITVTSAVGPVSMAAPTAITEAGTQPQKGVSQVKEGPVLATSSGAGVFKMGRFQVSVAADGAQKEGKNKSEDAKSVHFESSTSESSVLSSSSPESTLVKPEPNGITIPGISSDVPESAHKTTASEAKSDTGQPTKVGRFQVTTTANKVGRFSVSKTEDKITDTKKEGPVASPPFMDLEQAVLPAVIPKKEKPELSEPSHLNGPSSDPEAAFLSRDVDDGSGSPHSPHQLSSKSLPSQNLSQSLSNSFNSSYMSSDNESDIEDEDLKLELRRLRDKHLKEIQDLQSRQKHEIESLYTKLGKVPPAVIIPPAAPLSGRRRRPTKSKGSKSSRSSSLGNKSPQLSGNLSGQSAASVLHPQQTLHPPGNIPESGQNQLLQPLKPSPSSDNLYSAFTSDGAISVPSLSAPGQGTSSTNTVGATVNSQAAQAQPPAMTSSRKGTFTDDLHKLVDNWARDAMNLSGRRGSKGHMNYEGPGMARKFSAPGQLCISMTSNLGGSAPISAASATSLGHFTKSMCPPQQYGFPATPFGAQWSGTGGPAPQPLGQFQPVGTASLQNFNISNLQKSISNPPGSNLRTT

Aurora kinase B = Aurora kinase B (Homo sapiens, UniProt Q96GD4); test: Binding affinity to AURKB (unknown origin) assessed as dissociation constant
Chain of Aurora kinase B (Q96GD4 whole entry, canonical isoform): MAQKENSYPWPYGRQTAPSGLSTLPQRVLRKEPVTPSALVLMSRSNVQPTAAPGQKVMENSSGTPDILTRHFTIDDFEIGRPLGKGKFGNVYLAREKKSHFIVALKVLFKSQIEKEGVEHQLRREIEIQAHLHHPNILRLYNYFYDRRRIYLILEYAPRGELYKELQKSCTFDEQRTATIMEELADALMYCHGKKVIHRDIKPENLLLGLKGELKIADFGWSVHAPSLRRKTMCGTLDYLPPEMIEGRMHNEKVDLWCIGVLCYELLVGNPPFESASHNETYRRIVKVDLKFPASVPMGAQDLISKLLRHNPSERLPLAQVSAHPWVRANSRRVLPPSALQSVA

[8] = molecular target: Phosphorylase b kinase gamma catalytic chain, liver/testis isoform (Homo sapiens) (UniProt P15735); test: Inhibition of PHKG2 (unknown origin) assessed as remaining activity at 1 uM by Kinome scan method relative to control
[9] = molecular target: Myosin-IIIb (Homo sapiens) (UniProt Q8WXR4); test: Inhibition of MYO3B (unknown origin) assessed as remaining activity at 1 uM by Kinome scan method relative to control
[10] = molecular target: Serine/threonine-protein kinase B-raf (Homo sapiens) (UniProt P15056); test: Inhibition of BRAF (unknown origin) assessed as remaining activity at 1 uM by Kinome scan method relative to control; procedure, shortened: as §1
[11] = molecular target: Serine/threonine-protein kinase DCLK2 (Homo sapiens) (UniProt Q8N568); test: Inhibition of DCAMKL2 (unknown origin) assessed as remaining activity at 1 uM by Kinome scan method relative to control
[12] = molecular target: Mitogen-activated protein kinase 4 (Homo sapiens) (UniProt P31152); test: Inhibition of ERK4 (unknown origin) assessed as remaining activity at 1 uM by Kinome scan method relative to control
Chain of Mitogen-activated protein kinase 4 (Homo sapiens) (P31152 whole entry): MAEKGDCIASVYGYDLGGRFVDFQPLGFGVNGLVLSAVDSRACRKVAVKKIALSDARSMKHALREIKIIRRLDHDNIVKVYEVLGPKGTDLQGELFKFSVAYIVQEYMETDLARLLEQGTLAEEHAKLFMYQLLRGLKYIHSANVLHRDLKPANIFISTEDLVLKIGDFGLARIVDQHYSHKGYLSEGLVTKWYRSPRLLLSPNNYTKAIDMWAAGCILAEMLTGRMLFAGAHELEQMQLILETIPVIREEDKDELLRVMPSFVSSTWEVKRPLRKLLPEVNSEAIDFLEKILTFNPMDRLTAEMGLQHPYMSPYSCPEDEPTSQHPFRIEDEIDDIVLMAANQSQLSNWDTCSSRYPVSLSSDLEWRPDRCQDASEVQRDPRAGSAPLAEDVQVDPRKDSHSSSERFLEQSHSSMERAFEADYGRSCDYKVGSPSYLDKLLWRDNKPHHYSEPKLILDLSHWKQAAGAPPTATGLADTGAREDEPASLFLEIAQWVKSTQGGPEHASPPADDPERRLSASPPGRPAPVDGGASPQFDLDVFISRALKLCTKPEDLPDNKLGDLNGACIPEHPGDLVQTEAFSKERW

[13] = molecular target: Serine/threonine-protein kinase Sgk1 (Homo sapiens) (UniProt O00141); test: Inhibition of SGK (unknown origin) assessed as remaining activity at 1 uM by Kinome scan method relative to control
Mus musculus [14] = test: Anti-colitis activity against DSS-induced mouse assessed as high BrdU incorporation at 1 mg/kg, ip administrated daily for 8 days by IHC staining; type: functional, organism-based; conditions: Colon, time 8.0 day
Procedure, shortened: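 Wild-type mice received oral DSS for 7 days with vehicle or 1 mg/kg daily. Colon sections were stained by IHC for YAP, BrdU and Ki67, and positive cells were quantified per animal. Means ± SD, n = 10, Student's t test.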

[15] = molecular target: Serine/threonine-protein kinase STK11 (Homo sapiens) (UniProt Q15831); test: Inhibition of LKB1 (unknown origin) assessed as remaining activity at 1 uM by Kinome scan method relative to control
[16] = molecular target: Dual specificity protein kinase CLK2 (Homo sapiens) (UniProt P49760); test: Inhibition of CLK2 (unknown origin) assessed as remaining activity at 1 uM by Kinome scan method relative to control; procedure, shortened: as §2
Chain of Dual specificity protein kinase CLK2 (Homo sapiens) (P49760 whole entry, looked up): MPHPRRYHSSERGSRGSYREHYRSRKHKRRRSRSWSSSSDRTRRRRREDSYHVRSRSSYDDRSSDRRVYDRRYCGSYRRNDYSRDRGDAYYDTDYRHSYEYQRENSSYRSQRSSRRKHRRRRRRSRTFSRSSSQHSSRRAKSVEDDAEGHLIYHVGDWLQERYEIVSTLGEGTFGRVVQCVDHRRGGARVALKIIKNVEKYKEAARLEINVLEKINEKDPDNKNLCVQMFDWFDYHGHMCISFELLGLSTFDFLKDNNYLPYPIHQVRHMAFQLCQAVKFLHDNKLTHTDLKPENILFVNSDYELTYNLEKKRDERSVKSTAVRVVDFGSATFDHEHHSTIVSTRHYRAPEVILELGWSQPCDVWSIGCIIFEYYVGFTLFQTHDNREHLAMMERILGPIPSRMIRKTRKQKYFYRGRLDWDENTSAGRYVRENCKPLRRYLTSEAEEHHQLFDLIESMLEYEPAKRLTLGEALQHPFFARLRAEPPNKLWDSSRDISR

HepG2 = test: Induction of apoptosis in human HepG2 cells overexpressing MST2 assessed as late apoptosis cells at 3 uM by annexinV staining (Rvb =2.01 %); type: functional
[17] = molecular target: Serine/threonine-protein kinase 3 (Homo sapiens, UniProt Q13188, D109A/Y101F)
Chain of Serine/threonine-protein kinase 3 (Q13188 whole entry Y101F/D109A): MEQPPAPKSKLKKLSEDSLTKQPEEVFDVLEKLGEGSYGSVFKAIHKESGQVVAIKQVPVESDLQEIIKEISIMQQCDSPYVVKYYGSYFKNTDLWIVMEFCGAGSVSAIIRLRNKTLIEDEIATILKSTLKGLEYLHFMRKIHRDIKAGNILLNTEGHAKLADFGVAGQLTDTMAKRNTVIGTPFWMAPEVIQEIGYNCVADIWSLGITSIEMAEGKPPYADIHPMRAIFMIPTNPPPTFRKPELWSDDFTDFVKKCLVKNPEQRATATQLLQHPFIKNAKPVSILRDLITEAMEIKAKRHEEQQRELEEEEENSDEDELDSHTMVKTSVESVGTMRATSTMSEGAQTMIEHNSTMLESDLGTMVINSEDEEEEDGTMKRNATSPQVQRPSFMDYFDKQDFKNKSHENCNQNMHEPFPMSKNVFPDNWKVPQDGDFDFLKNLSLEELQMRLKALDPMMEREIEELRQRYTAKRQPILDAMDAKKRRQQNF

[18] = molecular target: Serine/threonine-protein kinase PAK 5 (Homo sapiens) (UniProt Q9P286); test: Inhibition of PAK7 (unknown origin) assessed as remaining activity at 1 uM by Kinome scan method relative to control
[19] = molecular target: Protein-tyrosine kinase 2-beta (Homo sapiens) (UniProt Q14289); test: Inhibition of PYK2 (unknown origin) assessed as remaining activity at 1 uM by Kinome scan method relative to control
[20] = system: Proto-oncogene tyrosine-protein kinase receptor Ret (Homo sapiens), P07949 [V804L]; test: Inhibition of RET V804L (unknown origin) assessed as remaining activity at 1 uM by Kinome scan method relative to control
[21] = molecular target: Activin receptor type-2A (Homo sapiens) (UniProt P27037); test: Inhibition of ACVR2A (unknown origin) assessed as remaining activity at 1 uM by Kinome scan method relative to control; procedure, shortened: as §1
[22] = molecular target: Cyclin-dependent kinase 18 (Homo sapiens) (UniProt Q07002); test: Inhibition of PCTK3 (unknown origin) assessed as remaining activity at 1 uM by Kinome scan method relative to control

CN1C(=O)c2sccc2N(C)c2nc(Nc3ccc(S(N)(=O)=O)cc3)ncc21
Activity [1]: 59% | Activity [2]: 91% | Activity [3]: Non-Toxic | Activity [4]: 73% | inhibition (Mus musculus [5]): Active | Activity [6]: 100% | Activity [7]: 97% | Kd (Aurora kinase B): 40 nM | Activity [8]: 100% | Activity [9]: 100% | Activity [10]: 100% | Activity [11]: 84% | Activity [12]: 80% | Activity [13]: 96% | Activity (Mus musculus [14]): Active | Activity [15]: 96% | Activity [16]: 71% | Activity (HepG2): 1.54% | IC50 [17]: 1680 nM | Activity [18]: 85% | Activity [19]: 98% | Activity [20]: 78% | Activity [21]: 100% | Activity [22]: 100%
